The sample as a whole holds a higher share of hits than the screen did.
PostGolgi ctrl = growth inhibition of yeast control strain, primary screen, counter-screen for post-Golgi transport modulator project. efflux-deficient yeast background strain, growth absorbance A615, 16 h. inhibition, % at 10 µM. 98,000 compounds, 5% hits. AID 738, 2007
Yeast lifespan up = compounds extending yeast replicative lifespan, primary screen, S. cerevisiae, OD615. S. cerevisiae growth with nicotinamide; deaD strain in restrictive glucose medium. inhibition of the nicotinamide effect, % at 10 µM. 130,000 compounds, 0.68% hits. AID 775, 2007;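 active means inhibition above a set limit, placed 3 SD over the median of all compounds, cut at about 26% in these data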;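 further: 0% = nicotinamide-treated wells and 100% = cells grown without nicotinamide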
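Assay system: DeaD-strain S. cerevisiae. Medium: CSMM-D glucose medium, restrictive. Reagent: nicotinamide, 1.5 mM, co-present with compound. Compound: 10 µM single point, 0.25% DMSO. Schedule: culture preincubation 4 h, compound exposure 48 h, both 30 °C. Detection: absorbance at 615 nm.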
BB579 growth dn = growth inhibitors of yeast BB579 in restrictive medium, primary screen, yeast lifespan-shortening project, S. cerevisiae; OD615, 48 h; inhibition, % at 10 µM; 140,000 compounds, 0.51% hits; AID 804, 2007;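 active means inhibition above a set limit, 3 SD over the mean compound inhibition, cut at about 44% in these data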
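Test system: Saccharomyces cerevisiae DeaD strain BB579, replicative lifespan model yeast | Buffer or medium: Restrictive CSMM-D medium | Doses: One dose, 10 µM compound with 0.25% DMSO | Incubation: 48 h exposure, 30 °C | Detection: Culture absorbance at 615 nm | Control set: Amphotericin B at 10 µg/mL as positive control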
PostGolgi yeast = phenotypic screen on post-Golgi transport, primary screen. post-Golgi transport phenotypic cell assay. inhibition, % at 10 µM. 98,000 compounds, 0.9% hits. AID 739, 2007;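 further: yeast cells grown in 1536-well plates; yeast grown about 18 h at 30C before absorbance read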
Numbers without * were called inactive; . = not tested or not shown. Unless noted, no stated cut-off is given here; in the data, active means inhibition above about 30%; inactive means the rest.

SMILES	PostGolgi ctrl	Yeast lifespan up	BB579 growth dn	PostGolgi yeast
CC(C)(C)c1ccc(S(=O)(=O)N2CCSC2)cc1	.	-1	-9	.
O=C(Cc1c(C(=O)O)[nH]c2ccc(Cl)cc12)Nc1ccc2c(c1)OCCO2	-4	4	-28	-4
CCOC(=O)CN1C(=O)CSc2ccccc21	28	3	-25	1
COC(=O)CC1=NN(c2ccc(OC)cc2)C(=O)/C1=C\c1ccc(Cl)cc1	.	31*	-24	.
Nc1oc2ccc(F)cc2c(=O)c1C=O	.	27*	-31	.
CCCCSCCCNC(=O)Nc1cccc(OC)c1	5	-10	0	36*
CC(/C=N/NC(=O)c1cc(-c2cccnc2)nc2c1c(C)nn2-c1ccccc1)=C\c1ccccc1	.	-1	-18	.
Cc1ccc(S(=O)(=O)N(CC(=O)Nc2cccc([N+](=O)[O-])c2)C2CCCCC2)cc1	35*	-6	-15	-8
CCOc1ccccc1/C=c1\sc2ncnn2c1=O	1	49*	-43	2
CN1CCN(S(=O)(=O)c2ccc3ccccc3c2)CC1	15	-3	-12	7
CN(C(=O)c1ccc2c(c1)C(=O)N(CCC1=CCCCC1)C2=O)C1CCCCC1	34*	-4	-20	-1
Cc1ccc(Nc2ncccc2C(N)=O)cc1[N+](=O)[O-]	.	-4	-35	.
CCCn1c(=O)c2ccccc2n2c(SCC(=O)NCc3cccs3)nnc12	40*	-6	-50	-1
C/C(=N\OC(=O)c1ccc(Cl)cc1)c1sc(-c2ccccc2)nc1C	4	5	-29	0
CCOc1ccc(-c2n[nH]c(C)c2Oc2ccc(OC)cc2)c(O)c1	33*	-12	-23	12
Cc1cc(Cl)ccc1OC(C)C(=O)N1CCCN(C(=O)C(C)Oc2ccc(Cl)cc2C)CC1 (centres undefined)	44*	-10	-95	9
O=C(Nc1ccc(Cl)cc1C(=O)Nc1ccc(Br)cn1)c1ccco1	52*	-8	-5	22
COC(=O)C1=CN(c2cccc(C)c2)C=C(C(=O)OC)C1c1cc(OC)c(O)c([N+](=O)[O-])c1	67*	2	-41	-2
CC1CCN(CCOc2cc(Cl)ccc2Cl)CC1	23	-17	-24	49*
CN1C(=O)/C(=C/c2cn(CC(=O)N3CCCCC3)c3ccccc23)c2ccccc21	52*	-4	-22	0
CCCCc1cc2c(c(NC(=O)CC)n1)c(=O)oc1ccccc12	1	-14	-26	-7
O=C1CC(N2CCN(c3ccc(Cl)c(Cl)c3)CC2)C(=O)N1 (centres undefined)	-5	-16	2	52*
Cc1cc(C)c(S(C)(=O)=O)c(Sc2ccc(Cl)cc2)n1	31*	-7	-41	16
COc1ccc2cc3cc(C(=O)Nc4ccccc4N4CCN(C)CC4)oc3nc2c1	12	-8	-16	5
CCNC(=O)NC(=O)C(C)On1nnc2ccc(S(=O)(=O)N(CC)CC)cc21 (centres undefined)	.	28*	-38	.
SMILES	PostGolgi ctrl	Yeast lifespan up	BB579 growth dn	PostGolgi yeast
CCN(CC(=O)Nc1c(C(=O)OC)[nH]c2ccc(C)cc12)c1ccc2c(c1)OCO2	53*	-8	-3	-2
CCCn1c(SCCc2ccccc2)nc2c1c(=O)[nH]c(=O)n2C	20	-8	-21	2
O=c1c2ccccc2nc2sc3ccccc3n12	28	-3	85*	2
CC(=O)Oc1ccc(/C=c2\sc3ncnn3c2=O)cc1	3	42	-25	17
Cc1ccc(C(C)NC(=O)/C(C#N)=C\c2c(C)[nH]c3ccccc23)cc1 (centres undefined)	59*	-9	-79	-2
O=c1cc(-c2ccncc2)oc2ccccc12	-6	-11	46*	23
O=C(c1cc2ccccc2c(=O)o1)N1CCc2ccccc2C1	12	-13	1	-1
Cc1cccc(C)c1NC(=O)CNc1ccccc1	37*	-18	-46	3
Cc1nc2c(C(=O)NCc3ccc4c(c3)OCO4)cnn2c(C)c1Cc1ccc(F)cc1Cl	42*	-3	6	-2
Cc1ccc(C)c(C(=O)COC(=O)c2cc([N+](=O)[O-])ccc2NCCO)c1	.	-8	-27	.
